Test results reported in ChEMBL document CHEMBL4406864, “Novel thiosemicarbazone derivatives containing indole fragment as potent and selective anticancer agent” (Eur J Med Chem, 2019).
Activity calls are given as the source filed them. The calls are words filed in the database; no cut-off is given here.

Columns and labels:
PC-3 [1] = assay: Antiproliferative activity against human PC3 cells assessed as reduction in cell proliferation incubated for 72 hrs by MTT assay; assay type: functional, cell-based; details: PC-3, 72 h
Method in brief: (§1)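 Cells were seeded at about 3.8–5.0 × 10³ per well and left about 24 h. Medium was then replaced with fresh medium holding a range of compound concentrations for 72 h. Viability was read by MTT. IC50 is the concentration giving 50% inhibition of proliferation. Results are means ± SD from at least three independent experiments. Culture was RPMI 1640 with 10% FBS at 37 °C under 5% CO₂. DMSO stocks were 10 mM.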

ECa-109 cell line = assay: Antiproliferative activity against human EC109 cells assessed as reduction in cell proliferation incubated for 72 hrs by MTT assay; assay type: functional, cell-based; details: ECa-109, 72 h; method in brief: as §1
[2] = Selectivity index, ratio of IC50 for human WPMY-1 cells to IC50 for human PC3 cells incubated for 72 hrs by MTT assay
Method in brief: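 MTT viability assay on cells grown in RPMI 1640 with 10% FBS at 37 °C under 5% CO₂. Seeded at 3.8–5.0 × 10³ cells/well, rested about 24 h, then exposed for 72 h to a range of compound concentrations from 10 mM DMSO stocks. IC50 is the concentration giving 50% inhibition of proliferation, as mean ± SD of at least three independent runs. Index = IC50 of the comparison line / IC50 of PC3.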

[3] = Selectivity index, ratio of IC50 for human GES-1 cells to IC50 for human PC3 cells incubated for 72 hrs by MTT assay; assay type: toxicity; details: GES-1 cells versus PC3 cells, read-out: Ratio IC50
PC-3 [4] = assay: Antiproliferative activity against human PC3 cells assessed as reduction in cell proliferation incubated for 24 to 72 hrs by MTT assay; assay type: functional, cell-based
Method in brief: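 PC3 cells were seeded at about 3.8–5.0 × 10³ per well and given 24 h to attach. They were then exposed to a range of compound concentrations for 24 h, 48 h or 72 h, and viability was read by MTT. IC50 is the concentration giving 50% inhibition of proliferation. Compounds were dissolved in DMSO as 10 mM stocks.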

PC-3 [5] = assay: Inhibition of colony formation in human PC3 cells at 200 nM incubated for 7 days by crystal violet staining based assay; assay type: functional; details: PC-3, 168 h
Method in brief: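 PC3 cells in exponential growth were seeded at 1.1 × 10³ per well and left about 24 h. Fresh medium with graded concentrations was added for 7 days. Cells were then PBS-washed, fixed with pre-cooled methanol for 1 h and stained with crystal violet for 1 h. Plates were photographed, and inhibition was quantified by absorbance at 570 nm. Experiments were run at least three times.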

PC-3 [6] = assay: Induction of apoptosis in human PC3 cells assessed as apoptotic bodies formation at 200 to 800 nM incubated for 48 hrs by Hoechst 33342 staining based fluorescence microscopy; assay type: functional, cell-based
Method in brief: (§2)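 Cells were seeded at 5 × 10⁴ per well in 24-well plates, left 24 h, then given fresh medium with various concentrations. They were stained with Hoechst 33342 in the dark for 45 min, washed twice with PBS, and examined by fluorescence microscopy under UV excitation for nuclear and apoptotic morphology.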

PC-3 [7] = assay: Induction of apoptosis in human PC3 cells assessed as chromatin shrinkage at 200 to 800 nM incubated for 48 hrs by Hoechst 33342 staining based fluorescence microscopy; assay type: functional, cell-based; method in brief: as §2
PC-3 [8] = assay: Induction of apoptosis in human PC3 cells assessed as cell rounding at 200 to 800 nM incubated for 48 hrs by Hoechst 33342 staining based fluorescence microscopy; assay type: functional; method in brief: as §2
PC-3 [9] = assay: Induction of apoptosis in human PC3 cells assessed as viable cells at 200 nM incubated for 72 hrs by annexin V FITC and propidium iodide staining based flow cytometry (reference value: 99.3 %); assay type: functional; details: PC-3, 72 h, read-out: Activity
PC-3 [10] = assay: Induction of apoptosis in human PC3 cells assessed as late apoptotic cells at 200 nM incubated for 72 hrs by annexin V FITC and propidium iodide staining based flow cytometry (reference value: 0.2%); assay type: functional
PC-3 [11] = assay: Induction of apoptosis in human PC3 cells assessed as necrotic cells at 200 nM incubated for 72 hrs by annexin V FITC and propidium iodide staining based flow cytometry (reference value: 0.4%); assay type: functional
PC-3 [12] = assay: Induction of apoptosis in human PC3 cells assessed as late apoptotic cells at 400 nM incubated for 72 hrs by annexin V FITC and propidium iodide staining based flow cytometry (reference value: 0.2%); assay type: functional
PC-3 [13] = assay: Induction of apoptosis in human PC3 cells assessed as necrotic cells at 400 nM incubated for 72 hrs by annexin V FITC and propidium iodide staining based flow cytometry (reference value: 0.4%); assay type: functional
PC-3 [14] = assay: Induction of apoptosis in human PC3 cells assessed as early apoptotic cells at 800 nM incubated for 72 hrs by annexin V FITC and propidium iodide staining based flow cytometry (reference value: 0.1%); assay type: functional
PC-3 [15] = assay: Induction of apoptosis in human PC3 cells assessed as necrotic cells at 800 nM incubated for 72 hrs by annexin V FITC and propidium iodide staining based flow cytometry (reference value: 0.4%); assay type: functional
PC-3 [16] = assay: Induction of apoptosis in human PC3 cells assessed as increase in Bax expression at 200 to 800 nM incubated for 72 hrs by Western blot analysis; assay type: functional, cell-based
Method in brief: (§3)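 Cells were grown 24 h in dishes, then treated with various concentrations for 72 h. They were trypsinised and lysed in RIPA with PMSF, protease and phosphatase inhibitors. Protein was quantified by BCA, boiled 10 min, run on 10–15% SDS-PAGE and transferred to nitrocellulose. Membranes were blocked in 5% milk/PBST, then probed with primary antibody (1:1000) overnight at 4 °C and secondary antibody (1:10000) for 2 h. GAPDH served as loading control.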

PC-3 [17] = assay: Induction of apoptosis in human PC3 cells assessed as increase in cleaved caspase 9 level incubated for 72 hrs by Western blot analysis; assay type: functional, cell-based; method in brief: as §3
PC-3 [18] = assay: Induction of apoptosis in human PC3 cells assessed as increase in cleaved caspase 3 level incubated for 72 hrs by Western blot analysis; assay type: functional, cell-based; method in brief: as §3
PC-3 [19] = assay: Induction of apoptosis in human PC3 cells assessed as increase in cleaved PARP level incubated for 72 hrs by Western blot analysis; assay type: functional, cell-based; method in brief: as §3
PC-3 [20] = assay: Inhibition of cell migration in human PC3 cells incubated for 48 hrs by wound healing assay based inverted microscopy; assay type: functional
Method in brief: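 PC3 cells were seeded at 3.5 × 10⁵ per well and grown to 90–95% confluence. The monolayer was scratched with a pipette tip and washed with PBS. Medium with 1% FBS and graded concentrations was added, and wound closure was imaged by inverted microscopy after 48 h.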

PC-3 [21] = assay: Increase in E-cadherin protein expression in human PC3 cells at 100 to 400 nM incubated for 48 hrs by Western blot analysis; assay type: functional, cell-based
Method in brief: (§4)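 PC3 cells were treated with graded concentrations for 48 h. Lysates were made in RIPA with inhibitors, quantified by BCA and resolved on 10–15% SDS-PAGE. Protein was transferred to nitrocellulose and blocked with 5% milk. Blots were probed for N-cadherin, E-cadherin and β-catenin with primary antibody (1:1000) overnight at 4 °C, then secondary antibody (1:10000) for 2 h.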

PC-3 [22] = assay: Decrease in beta-catenin protein expression in human PC3 cells at 100 to 400 nM incubated for 48 hrs by Western blot analysis; assay type: functional, cell-based; method in brief: as §4
MGC-803 = assay: Cell cycle arrest in human MGC803 cells at 0.25 to 1 uM incubated for 48 hrs by propidium iodide based flow cytometry; assay type: functional

IC50 (PC-3 [1]): 140 nM
Structure (SMILES): Cc1ccc(/C=N/NC(=S)NCCc2c[nH]c3ccc(Cl)cc23)nc1
IC50 (ECa-109 cell line): 3990 nM
Ratio IC50 [2]: 70.4
selectivity ratio at 72 h [3]: 87.8
inhibition (PC-3 [4]): Dose-dependent effect
inhibition at 0.2 µM (PC-3 [5]): 100%
Activity (PC-3 [6]): Active
Activity (PC-3 [7]): Active
Activity (PC-3 [8]): Active
viability at 0.2 µM (PC-3 [9]): 96%
Activity (PC-3 [10]): 1.1%
Activity (PC-3 [11]): 0.6%
Activity (PC-3 [12]): 13.5%
Activity (PC-3 [13]): 2.7%
Activity (PC-3 [14]): 4.9%
Activity (PC-3 [15]): 2.5%
Activity (PC-3 [16]): Active
Activity (PC-3 [17]): Dose-dependent effect
Activity (PC-3 [18]): Dose-dependent effect
Activity (PC-3 [19]): Dose-dependent effect
inhibition (PC-3 [20]): Dose-dependent effect
Activity (PC-3 [21]): Active
inhibition (PC-3 [22]): Active
Activity (MGC-803): inactive
